{"source": "ChEMBL document CHEMBL3045357", "about": "“DNA adducts as biomarkers for oxidative and genotoxic stress from pesticides in crop plants” (J Agric Food Chem, 2008)", "format_in_all_cases": "organism-based", "details_in_all_cases": "in vivo, other, 336 h", "key": {"[1]": {"system": "Vitis vinifera", "assay": "Genotoxicity in Vitis vinifera exposed to compound through spray 4 times over 2 weeks assessed as relative adduct level A2 measured per 10^9 nucleotides using [32P]labeling based autoradiography relative to untreated control", "procedure,_shortened": "(§1)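 Plants (2–6 weeks grown), groups of 2–4, sprayed 4 times over 2 weeks with formulations diluted per label (chlorothalonil 1:256, carbaryl 1:64 in water); controls water-sprayed. DNA from 1 g leaf via DNeasy Maxi kit. 10 µg DNA digested with micrococcal nuclease/spleen phosphodiesterase (4 h, 37 °C), NP1-enriched (45 min, 37 °C), labelled with [γ-32P]ATP/T4 kinase (45 min, 37 °C).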"}, "[2]": {"system": "Vitis vinifera", "assay": "Genotoxicity in Vitis vinifera exposed to compound through spray 4 times over 2 weeks assessed as relative adduct level A1 measured per 10^9 nucleotides using [32P]labeling based autoradiography relative to untreated control", "procedure,_shortened": "as §1"}, "[3]": {"system": "Cucumis sativus", "assay": "Genotoxicity in Cucumis sativus (cucumber) exposed to compound through spray 4 times over 2 weeks assessed as relative adduct level A2 measured per 10^9 nucleotides using HX-dG internal standard using [32P]labeling based autoradiography relative to untreated control", "procedure,_shortened": "as §1"}, "[4]": {"system": "Cucumis sativus", "assay": "Genotoxicity in Cucumis sativus (cucumber) exposed to compound through spray 4 times over 2 weeks assessed as relative adduct level A2 measured per 10^9 nucleotides using [32P]labeling based autoradiography relative to untreated control", "procedure,_shortened": "as §1"}, "[5]": {"system": "Phaseolus vulgaris", "assay": "Genotoxicity in Phaseolus vulgaris (bush beans) exposed to compound through spray 4 times over 2 weeks assessed as relative adduct level A6 measured per 10^9 nucleotides using HX-dG internal standard using [32P]labeling based autoradiography relative to untreated control", "procedure,_shortened": "as §1"}, "[6]": {"system": "Phaseolus vulgaris", "assay": "Genotoxicity in Phaseolus vulgaris (bush beans) exposed to compound through spray 4 times over 2 weeks assessed as relative adduct level A5 measured per 10^9 nucleotides using HX-dG internal standard using [32P]labeling based autoradiography relative to untreated control", "procedure,_shortened": "as §1"}, "[7]": {"system": "Phaseolus vulgaris", "assay": "Genotoxicity in Phaseolus vulgaris (bush beans) exposed to compound through spray 4 times over 2 weeks assessed as relative adduct level A4 measured per 10^9 nucleotides using HX-dG internal standard using [32P]labeling based autoradiography relative to untreated control", "procedure,_shortened": "as §1"}, "[8]": {"system": "Phaseolus vulgaris", "assay": "Genotoxicity in Phaseolus vulgaris (bush beans) exposed to compound through spray 4 times over 2 weeks assessed as relative adduct level A2 measured per 10^9 nucleotides using HX-dG internal standard using [32P]labeling based autoradiography relative to untreated control", "procedure,_shortened": "as §1"}, "[9]": {"system": "Phaseolus vulgaris", "assay": "Genotoxicity in Phaseolus vulgaris (bush beans) exposed to compound through spray 4 times over 2 weeks assessed as relative adduct level A1 measured per 10^9 nucleotides using HX-dG internal standard using [32P]labeling based autoradiography relative to untreated control", "procedure,_shortened": "as §1"}, "[10]": {"system": "Phaseolus vulgaris", "assay": "Genotoxicity in Phaseolus vulgaris (bush beans) exposed to compound through spray 4 times over 2 weeks assessed as relative adduct level A6 measured per 10^9 nucleotides using [32P]labeling based autoradiography relative to untreated control", "procedure,_shortened": "as §1"}, "[11]": {"system": "Phaseolus vulgaris", "assay": "GenoToxicity in Phaseolus vulgaris (bush beans) exposed to compound through spray 4 times over 2 weeks assessed as relative adduct level A5 measured per 10^9 nucleotides using [32P]labeling based autoradiography relative to untreated control", "procedure,_shortened": "as §1"}, "[12]": {"system": "Phaseolus vulgaris", "assay": "Genotoxicity in Phaseolus vulgaris (bush beans) exposed to compound through spray 4 times over 2 weeks assessed as relative adduct level A4 measured per 10^9 nucleotides using [32P]labeling based autoradiography relative to untreated control", "procedure,_shortened": "as §1"}, "[13]": {"system": "Phaseolus vulgaris", "assay": "Genotoxicity in Phaseolus vulgaris (bush beans) exposed to compound through spray 4 times over 2 weeks assessed as relative adduct level A3 measured per 10^9 nucleotides using [32P]labeling based autoradiography relative to untreated control", "procedure,_shortened": "as §1"}, "[14]": {"system": "Phaseolus vulgaris", "assay": "Genotoxicity in Phaseolus vulgaris (bush beans) exposed to compound through spray 4 times over 2 weeks assessed as relative adduct level A2 measured per 10^9 nucleotides using [32P]labeling based autoradiography relative to untreated control", "procedure,_shortened": "as §1"}, "[15]": {"system": "Phaseolus vulgaris", "assay": "Genotoxicity in Phaseolus vulgaris (bush beans) exposed to compound through spray 4 times over 2 weeks assessed as relative adduct level A1 measured per 10^9 nucleotides using [32P]labeling based autoradiography relative to untreated control", "procedure,_shortened": "as §1"}, "[16]": {"system": "Glycine max", "assay": "Genotoxicity in Glycine max (soybean) exposed to compound through spray 4 times over 2 weeks assessed as relative adduct level A6 measured per 10^9 nucleotides using HX-dG internal standard using [32P]labeling based autoradiography relative to untreated control", "procedure,_shortened": "as §1"}, "[17]": {"system": "Glycine max", "assay": "Genotoxicity in Glycine max (soybean) exposed to compound through spray 4 times over 2 weeks assessed as relative adduct level A5 measured per 10^9 nucleotides using HX-dG internal standard using [32P]labeling based autoradiography relative to untreated control", "procedure,_shortened": "as §1"}, "[18]": {"system": "Glycine max", "assay": "Genotoxicity in Glycine max (soybean) exposed to compound through spray 4 times over 2 weeks assessed as relative adduct level A6 measured per 10^9 nucleotides using [32P]labeling based autoradiography relative to untreated control", "procedure,_shortened": "as §1"}, "[19]": {"system": "Glycine max", "assay": "Genotoxicity in Glycine max (soybean) exposed to compound through spray 4 times over 2 weeks assessed as relative adduct level A4 measured per 10^9 nucleotides using [32P]labeling based autoradiography relative to untreated control", "procedure,_shortened": "as §1"}, "[20]": {"system": "Glycine max", "assay": "Genotoxicity in Glycine max (soybean) exposed to compound through spray 4 times over 2 weeks assessed as relative adduct level A3 measured per 10^9 nucleotides using [32P]labeling based autoradiography relative to untreated control", "procedure,_shortened": "as §1"}, "[21]": {"system": "Glycine max", "assay": "Genotoxicity in Glycine max (soybean) exposed to compound through spray 4 times over 2 weeks assessed as relative adduct level A2 measured per 10^9 nucleotides using [32P]labeling based autoradiography relative to untreated control", "procedure,_shortened": "as §1"}, "[22]": {"system": "Glycine max", "assay": "Genotoxicity in Glycine max (soybean) exposed to compound through spray 4 times over 2 weeks assessed as relative adduct level A1 measured per 10^9 nucleotides using [32P]labeling based autoradiography relative to untreated control", "procedure,_shortened": "as §1"}, "[23]": {"system": "Cucurbita pepo", "assay": "Genotoxicity in Cucurbita pepo (pumpkin) exposed to compound through spray 4 times over 2 weeks assessed as relative adduct level A5 measured per 10^9 nucleotides using HX-dG internal standard using [32P]labeling based autoradiography relative to untreated control", "procedure,_shortened": "as §1"}, "[24]": {"system": "Cucurbita pepo", "assay": "Genotoxicity in Cucurbita pepo (pumpkin) exposed to compound through spray 4 times over 2 weeks assessed as relative adduct level A3 measured per 10^9 nucleotides using HX-dG internal standard using [32P]labeling based autoradiography relative to untreated control", "procedure,_shortened": "as §1"}, "[25]": {"system": "Glycine max", "assay": "Genotoxicity in Glycine max (soybean) exposed to compound through spray 4 times over 2 weeks assessed as relative adduct level A2 measured per 10^9 nucleotides using HX-dG internal standard using [32P]labeling based autoradiography relative to untreated control", "procedure,_shortened": "as §1"}, "[26]": {"system": "Glycine max", "assay": "Genotoxicity in Glycine max (soybean) exposed to compound through spray 4 times over 2 weeks assessed as relative adduct level A1 measured per 10^9 nucleotides using HX-dG internal standard using [32P]labeling based autoradiography relative to untreated control", "procedure,_shortened": "as §1"}, "[27]": {"system": "Cucurbita pepo", "assay": "Genotoxicity in Cucurbita pepo (pumpkin) exposed to compound through spray 4 times over 2 weeks assessed as relative adduct level A2 measured per 10^9 nucleotides using HX-dG internal standard using [32P]labeling based autoradiography relative to untreated control", "procedure,_shortened": "as §1"}, "[28]": {"system": "Cucurbita pepo", "assay": "Genotoxicity in Cucurbita pepo (pumpkin) exposed to compound through spray 4 times over 2 weeks assessed as relative adduct level A4 measured per 10^9 nucleotides using [32P]labeling based autoradiography relative to untreated control", "procedure,_shortened": "as §1"}, "[29]": {"system": "Cucurbita pepo", "assay": "Genotoxicity in Cucurbita pepo (pumpkin) exposed to compound through spray 4 times over 2 weeks assessed as relative adduct level A2 measured per 10^9 nucleotides using [32P]labeling based autoradiography relative to untreated control", "procedure,_shortened": "as §1"}, "[30]": {"system": "Glycine max", "assay": "Genotoxicity in Glycine max (soybean) exposed to compound through spray 4 times over 2 weeks assessed as HNE-dG adducts measured per 10^9 nucleotides using [32P]labeling based autoradiography (reference value: 2 no unit)", "procedure,_shortened": "as §1"}}, "data": [{"smiles": "N#Cc1c(Cl)c(Cl)c(Cl)c(C#N)c1Cl", "note": "[CHLOROTHALONIL]", "values": [{"measurement": "Activity", "setting": "[1]", "value": 66}, {"measurement": "Activity", "setting": "[2]", "value": 36}, {"measurement": "Activity", "setting": "[3]", "value": 12506, "unit": "cpm"}, {"measurement": "Activity", "setting": "[4]", "value": 268}, {"measurement": "Activity", "setting": "[5]", "value": 6051, "unit": "cpm"}, {"measurement": "Activity", "setting": "[6]", "value": 4410, "unit": "cpm"}, {"measurement": "Activity", "setting": "[7]", "value": 2814, "unit": "cpm"}, {"measurement": "Activity", "setting": "[8]", "value": 5697, "unit": "cpm"}, {"measurement": "Activity", "setting": "[9]", "value": 5901, "unit": "cpm"}, {"measurement": "Activity", "setting": "[10]", "value": 174}, {"measurement": "Activity", "setting": "[11]", "value": 127}, {"measurement": "Activity", "setting": "[12]", "value": 81}, {"measurement": "Activity", "setting": "[13]", "value": 145}, {"measurement": "Activity", "setting": "[14]", "value": 164}, {"measurement": "Activity", "setting": "[15]", "value": 169}, {"measurement": "Activity", "setting": "[16]", "value": 16472, "unit": "cpm"}, {"measurement": "Activity", "setting": "[17]", "value": 4613, "unit": "cpm"}, {"measurement": "Activity", "setting": "[18]", "value": 324}, {"measurement": "Activity", "setting": "[19]", "value": 134}, {"measurement": "Activity", "setting": "[20]", "value": 136}, {"measurement": "Activity", "setting": "[21]", "value": 172}, {"measurement": "Activity", "setting": "[22]", "value": 797}, {"measurement": "Activity", "setting": "[23]", "value": 3195, "unit": "cpm"}, {"measurement": "Activity", "setting": "[24]", "value": 3033, "unit": "cpm"}, {"measurement": "Activity", "setting": "[25]", "value": 8753, "unit": "cpm"}, {"measurement": "Activity", "setting": "[26]", "value": 40547, "unit": "cpm"}, {"measurement": "Activity", "setting": "[27]", "value": 1323, "unit": "cpm"}, {"measurement": "Activity", "setting": "[28]", "value": 13}, {"measurement": "Activity", "setting": "[29]", "value": 26}, {"measurement": "Activity", "setting": "[30]", "value": 160}]}]}
